GALR2 ag – activates the human galanin receptor 2; O43603; GALR2-expressing cells, agonist activation read-out; activation, % (test concentration not listed); actives 0.48% (n = 140,000); in the data active means activation above about 5%, passing the limit was not always enough;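 further: 0% = vehicle buffer wells and 100% = reference agonist at full effect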
EphB4 antag – blocks human EphB4 binding to ephrin-B2; P54760; EphB4 LBD / TNYL-RAW-Alexa532 peptide, fluorescence polarization; inhibition, % at 7 µM; actives 0.15% (n = 97,000); AID 720;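 active means inhibition above the screen-wide mean inhibition plus 3 SD, cut at about 15% in these data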;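 further: 0% = DMSO wells and 100% = excess unlabeled TNYL-RAW peptide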
Rev-RRE block – inhibitors of HIV-1 Rev-RRE RNA interaction. P05866. Rev peptide-RRE RNA binding, FRET. inhibition, % at 8 µM. actives 0.79% (n = 97,000);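 active means inhibition above the screen-wide mean plus 3 SD, cut at about 35% in these data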;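 further: 0% = median DMSO wells and 100% = median Neomycin B control wells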
Target sequence (P05866 whole entry, looked up): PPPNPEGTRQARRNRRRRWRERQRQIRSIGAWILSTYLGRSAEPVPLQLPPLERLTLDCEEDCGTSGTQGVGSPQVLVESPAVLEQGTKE
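Material: labelled RRE RNA duplex and labelled Rev peptide / Buffer or medium: HEPES pH 7.5 salt buffer with EDTA / Compound dosing: single point, 8 µM final nominal compound concentration / Benchmarks: DMSO low control, neomycin B high control / Timing: 5 min preincubation and 15 min binding, 25 °C / Technique: FRET fluorescence readout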
GALR2 antag – GALR2 (human) receptor antagonism; O43603; actives 0.39% (n = 140,000); AID 828; GALR2-expressing cells, antagonist mode; inhibition, % at 4 µM; in the data active means inhibition above about 27%;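 further: cells stimulated with galanin 1-16 at roughly its EC80; 0% = agonist challenge control and 100% = basal control without agonist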
S1P2 agonist – S1P2 (human) receptor agonism; S1P2-expressing cell line, agonist reporter read-out; actives 0.46% (n = 97,000); O95136; activation, % at 4.5 µM; in the data active means activation above about 16%;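 further: 0% = vehicle low control and 100% = maximal reference agonist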
Target sequence (O95136 whole entry, looked up): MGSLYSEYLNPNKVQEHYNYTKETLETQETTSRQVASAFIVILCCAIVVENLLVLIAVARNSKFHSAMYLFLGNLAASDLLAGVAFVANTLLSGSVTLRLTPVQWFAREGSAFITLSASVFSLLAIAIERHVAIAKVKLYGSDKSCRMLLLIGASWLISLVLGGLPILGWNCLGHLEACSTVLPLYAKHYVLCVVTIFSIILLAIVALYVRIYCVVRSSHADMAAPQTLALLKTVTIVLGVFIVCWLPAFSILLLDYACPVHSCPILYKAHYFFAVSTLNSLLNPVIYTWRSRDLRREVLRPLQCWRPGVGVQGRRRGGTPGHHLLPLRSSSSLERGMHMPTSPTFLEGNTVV
S1P2 antag – S1P2 (human) receptor antagonism; cell-based S1P2 antagonist assay, inhibition at 5 uM; inhibition, % at 5 µM; actives 0.21% (n = 97,000); in the data active means inhibition above about 45%;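 further: CRE beta-lactamase reporter cells expressing human S1P2 stimulated with S1P; 0% = agonist at EC80 alone and 100% = agonist plus reference antagonist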
* marks the source's active call; other numbers are inactive results; / = not tested or not shown; [ ] = dose if it differs, or a comment. This is a sample that favours compounds with a hit; in the whole collection about 1.8% have one here.

SMILES	GALR2 ag	EphB4 antag	Rev-RRE block	GALR2 antag	S1P2 agonist	S1P2 antag
O=C(Nc1nccs1)c1cccc(N2C(=O)c3cccc4c([N+](=O)[O-])ccc(c34)C2=O)c1	0	1	51*	-13	5	-12
CCOc1ccc(C2C(C#N)=C(N)SC(N)=C2C#N)cc1OC	-1	/	/	0	/	/
O=C1N/C(=N\N=C\c2ccc3ncccc3c2)SC1Cc1ccc(SC(F)F)cc1 (centres undefined)	-2	7	6	2	-6	8
CC(C)C(NC(=O)OCc1ccccc1)C(=O)NC1CCCCC1 (centres undefined)	-1	/	/	7	/	/
CCN1CCN(c2nc3c(c(=O)[nH]c(=O)n3C)n2CCSc2nc3ccccc3s2)CC1	0	-2	4	5	-2	8
O=C1c2ccccc2C(=O)c2c1cccc2N1CCOCC1	0	2	1	-14	22*	-22
CCCOC(=O)c1cccc(Nc2nc(-c3cccnc3)nc3ccccc23)c1	1	/	/	12	/	/
CCN(CC)S(=O)(=O)c1cc(C)ccc1SC	1	/	/	3	/	/
CCCc1cc(SCC(=O)Nc2c(C)n(C)n(-c3ccccc3)c2=O)n2c(nc3ccccc32)c1C#N	-1	1	41*	-2	-8	-27
CCOc1ccc(C(=O)C2CCN(C(=O)c3ccccc3C(=O)O)CC2)cc1	-2	-1	6	-1	-2	10
Cc1nc2ccc(NC(=O)c3cc([N+](=O)[O-])cc([N+](=O)[O-])c3Cl)cc2s1	2	/	/	17	/	/
CCCc1cc(-n2ccnc2)n2c(nc3ccccc32)c1C#N	-1	-8	118*[fluorescence artefact?]	13	-6	-4
c1ccc(C2COC(c3cccs3)=N2)cc1 (centres undefined)	-1	1	2	-2	-7	11
O=C(O)C(=O)/C(=C\c1ccccc1)c1ccc2ccccc2n1	0	0	78*	5	-2	12
Cc1nc(NCc2ccc3c(c2)OCO3)c2nnn(Cc3ccccc3)c2n1	6.8*	/	/	-4	/	/
Cc1ccc(-n2nc3c([n+]2[O-])CCc2c-3no[n+]2[O-])cc1	-3	/	/	49*	/	/
O=C(N/N=C/c1ccncc1)c1cc([N+](=O)[O-])cc([N+](=O)[O-])c1O	0	19*	5	7	-3	-1
CN(/C(=N\S(=O)(=O)c1ccccc1)C(F)(F)F)c1ccccc1	-1	8	37*	-9	-4	2
CCOc1ccc(NC(=O)COC(=O)C23CC4CC(CC(C4)C2)C3)c([N+](=O)[O-])c1	-1	/	/	-8	/	/
CN1/C(=C\C=Nc2ccc3ccccc3c2)C(C)(C)c2ccccc21	-1	-1	63*	13	-9	26
O=C(NCc1ccco1)c1cccn2c(=O)c3cc4ccccc4cc3nc12	1	8	57*	12	-5	8
O=C(NCC1(c2ccccc2)CCCC1)C(=O)N1CCOCC1	-1	-1	9	12	75*	-14
N#C/C(C(=O)N1CCOCC1)=C1/SC(Cc2ccccc2)C(=O)N1c1ccccc1 (centres undefined)	-3	8	44*	1	-6	7
Cc1ccc(Cn2c(=N)c(C(=O)NCc3ccco3)cc3c(=O)n4ccccc4nc32)cc1	6.8*	3	27	-4	24*	-29
O=c1oc2c(CN3CCOCC3)c(O)ccc2c2c1CCCC2	5.0*	/	/	-1	/	/
SMILES	GALR2 ag	EphB4 antag	Rev-RRE block	GALR2 antag	S1P2 agonist	S1P2 antag
O=C(N1CCN(c2ccccc2F)CC1)C1(c2cccs2)CCOCC1	-1	/	/	-22	/	/
CCOc1ccc2nc(N3C(=O)/C(=C/c4ccc(Cl)cc4)NC3=S)sc2c1	-1	/	/	-4	/	/
c1ccc(CC2CCN(C3=Nc4cccc5cccc3c45)CC2)cc1	-1	-2	42*	2	-4	21
CO/N=C/c1ccc(Sc2ccccc2N)c([N+](=O)[O-])c1	0	-3	12	6	17*	-27
COc1ccc(C(=O)NCc2nnc(SCC(=O)N3CCc4ccccc43)n2Cc2ccccc2)cc1	2	/	/	3	/	/
Cc1ccc(C)c(C(=O)Cn2ncc(Cl)c(Cl)c2=O)c1	-2	-1	-6	20	-9	20
CCOC(=O)c1ccc(NC(=S)N2CCSC2c2ccc(OC)cc2)cc1 (centres undefined)	1	/	/	-16	/	/
CCOC(=S)SCC(=O)Nc1nc(-c2ccccc2)cs1	-1	/	/	3	/	/
CC(C)OC(=O)c1c(N)n(CCCN2CCOCC2)c2nc3ccccc3nc12	3	2	8	0	1	-29
Cc1ccc(C(=O)NCC(=O)NCC(=O)OCC(=O)c2cccs2)cc1	2	/	/	-2	/	/
Cc1cccc(NC(=O)Nc2ccc(C#N)cc2)n1	-3	/	/	38*	/	/
N#CC1=C(N)C(C#N)(C#N)C(c2cccnc2)C2CCCC=C12 (centres undefined)	1	-2	32	1	-9	21
CCCOc1nc2c(c(=O)n(C)c(=O)n2C)n1CCC	7.8*	/	/	-1	/	/
Cc1[nH]c2ccccc2c1C(=O)CSC(=S)N1CCCCC1	1	/	/	-3	/	/
[O-][n+]1onc2c1CCc1c-2nn(-c2ccccc2Cl)[n+]1[O-]	-3	-6	4	42*	-9	24
CCN(CC)C(=O)c1c2c(nc3ccccc13)-c1ccccc1CC2	1	-6	4	-2	-1	-14
CCN(CC)c1ccc2c(C)c(CN3CCOCC3)c(=O)oc2c1	6.2*	-1	27	-1	26*	-20
CN(C)CCCNS(=O)(=O)c1cc(Cl)ccc1Cl	-2	-2	2	-5	-4	12
Cc1cc(=O)oc2cc(Nc3ccccc3)ccc12	0	/	/	12	/	/
COc1ccc(Cn2c(-c3ccco3)nc3oc4cc(OC)ccc4c(=O)c3c2=O)cc1	2	6	9	-5	79*	13
COc1ccc(/C=N/NC(=O)COc2cc(C)cc(C)c2)cc1COC(C)=O	0	/	/	-9	/	/
COC(=O)c1ccc(-c2sc3nc(N4CCOCC4)c4c(c3c2N)CCCC4)o1	1	-1	85*	3	13	5
COc1ccccc1CNC(=O)c1c(N)n(CCCN2CCOCC2)c2nc3ccccc3nc12	28*	0	4	-16	58*	-93
COc1cc(/C=C/C(=O)OCC(=O)Nc2ccc3c(c2)OCCO3)ccc1OCC#N	-1	/	/	-1	/	/
CCOC(=O)c1sc(N)c(C#N)c1COC(=O)CNC(=O)c1ccccc1	-1	0	51*	5	-3	13
O=[N+]([O-])c1ccc(/C=N/Nc2nc(N3CCCCCC3)nc(N3CCCCCC3)n2)o1	-1	2	46*	9	-8	-2
Cc1onc(-c2ccccc2)c1C(=O)Nc1ccc(S(=O)(=O)NC2=NCCCCC2)cc1	0	20*	11	5	-9	2
CC1N=C2c3ccccc3N=C(SCc3cc(=O)n4cc(Cl)ccc4n3)N2C1=O (centres undefined)	1	-8	-1	2	25*	-51
